Experimental data: ChEMBL document CHEMBL1128223 (J Med Chem, 1995)

Legend:
SK-OV-3 = experiment: Cytotoxicity was determined in vitro in SK-OV-3 cells (ovarian) of human tumor cell lines by using MTT assay; assay type: functional, cell-based
How it was run: (§1)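 MTT microculture tetrazolium assay. Cells grown in α-MEM with 15% heat-inactivated FBS, glutamine, pyruvate, insulin and nonessential amino acids at 37 °C, 5% CO2. Seeded at 1500–4000 cells/well and allowed to adhere overnight. Exposed to compound for 48 h, then fresh medium for 48 h, quadruplicate per concentration. MTT 4 h, dye extracted in DMSO, A570 read. IC50 (50% cell kill) from four-parameter logistic fit.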

SK-VLB = experiment: Cytotoxicity was determined in vitro in SKVLB cells(ovarian with upregulated MDRp-glycoprotein) of human tumor cell lines by using MTT assay; assay type: functional, cell-based; how it was run: as §1
[1] = MDR ratio as the ratio of IC50 value against SKVLB to that of SKOV3,; assay type: functional
HT-29 [2] = experiment: Cytotoxicity was determined in vitro in HT-29 cells(colon) of human tumor cell lines by using MTT assay; assay type: functional, cell-based; how it was run: as §1
LOX IMVI = experiment: Cytotoxicity was determined in vitro in LOX cells (melanoma) of human tumor cell lines by using MTT assay; assay type: functional, cell-based
How it was run: (§2)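 Cells grown in α-MEM with 15% heat-inactivated FBS, 2 mM L-glutamine, 1 mM pyruvate, insulin and nonessential amino acids at 37 °C, 5% CO2. Seeded at 1500–4000 cells/well and allowed to adhere overnight. Exposed to compound for 48 h, then to fresh medium for 48 h, in quadruplicate per concentration. MTT for 4 h, dye extracted in DMSO, A570 read. IC50 (50% cell kill) from four-parameter logistic fit.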

T47D = experiment: Cytotoxicity was determined in vitro in T47D cells(breast) of human tumor cell lines by using MTT assay; assay type: functional, cell-based; how it was run: as §2
Mus musculus [3] = experiment: The body weight loss was measured in mice in vivo by using the HT-29 Human colon Xenograft model at a dose of 5 mg/kg; assay type: functional
How it was run: (§3)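 HT29 subcutaneous flank xenografts in female nu/nu mice, 6 per group. Compound in 0.1 M acetate buffer pH 5, 0.2 mL s.c., twice weekly for 5 weeks. Body weight monitored twice weekly. Value is group mean body weight loss, with ≥30% loss considered lethal. Dose ceiling set beforehand by dose-ranging in naive mice on the same schedule.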

Mus musculus [4] = experiment: The body weight loss was measured in mice in vivo by using the HT-29 Human colon Xenograft model at a dose of 7 mg/kg; assay type: functional; how it was run: as §3
Mus musculus [5] = experiment: The body weight loss was measured in mice in vivo by using the HT-29 Human colon Xenograft model at a dose of 9 mg/kg; assay type: functional; how it was run: as §3
Mus musculus [6] = experiment: (§4) The no. of deaths of mice(infected with HT-29 cells) was reported at a dose of 9 mg/kg; assay type: ADME, organism-based; parameters: dose 9 mg/kg; details: in vivo
How it was run: (§5)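 HT29 s.c. xenografts in female nu/nu mice, 6 per group. Compound given s.c. in 0.1 M sodium acetate pH 5, twice weekly for 5 weeks. Body weights monitored; mean body weight loss and deaths recorded per dose group. Dose range included the highest dose from a dose-ranging study in naive mice, in which ≥30% weight loss was considered lethal.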

Mus musculus [7] = experiment: The body weight loss was measured in mice in vivo by using the HT-29 Human colon Xenograft model at a dose of 11 mg/kg; assay type: functional; how it was run: as §3
Mus musculus [8] = experiment: In vivo efficacy of tumor growth ratio(T/B) of compound was calculated by using the HT-29 Human colon Xenograft model in mice at a dose of 5 mg/kg; assay type: functional
How it was run: (§6)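 Female nu/nu mice (18–24 g) given 10^6 HT29 cells subcutaneously in the left axillary flank. Grouped at 6 per dose with matched body weight and palpable tumor of about 150 mm². Compound in 0.1 M sodium acetate pH 5, 0.2 mL s.c., twice weekly for 5 weeks. Volume = length × width²/2 by calipers. T/B = end-of-treatment mean volume divided by initial mean volume.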

Mus musculus [9] = experiment: The no. of deaths of mice(infected with HT-29 cells) was reported at a dose of 5 mg/kg; assay type: functional; how it was run: as §5
Mus musculus [10] = experiment: In vivo efficacy of tumor growth ratio(T/B) of compound was calculated by using the HT-29 Human colon Xenograft model in mice at a dose of 11 mg/kg; assay type: functional; how it was run: as §6
HT-29 [11] = experiment: In vivo efficacy of tumor growth ratio(T/B) of compound was calculated by using the HT-29 Human colon Xenograft model in mice at a dose of 7 mg/kg; assay type: functional; how it was run: as §6
Mus musculus [12] = experiment: The no. of deaths of mice(infected with HT-29 cells) was reported at a dose of 11 mg/kg; assay type: functional; how it was run: as §5
Mus musculus [13] = experiment: In vivo efficacy of tumor growth ratio(T/B) of compound was calculated by using the HT-29 Human colon Xenograft model in mice at a dose of 9 mg/kg; assay type: functional; how it was run: as §6
Mus musculus [14] = experiment: The no. of deaths of mice(infected with HT-29 cells) was reported at a dose of 7 mg/kg; assay type: functional; how it was run: as §5
Mus musculus [15] = experiment: In vivo efficacy of tumor growth ratio(T/B) of compound was calculated by using the HT-29 Human colon Xenograft model in mice at a dose of 4 mg/kg; assay type: functional
How it was run: (§7)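 Female nu/nu mice, 10⁶ HT29 cells implanted subcutaneously in the flank. Groups of 6 started at about 150 mm2 palpable tumor. Compound in 0.1 M sodium acetate pH 5 given s.c. twice weekly for 5 weeks. Tumor volume from calipers as length × width²/2. T/B is mean volume at end of treatment divided by mean initial volume.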

Mus musculus [16] = experiment: The no. of deaths of mice(infected with HT-29 cells) was reported at a dose of 2 mg/kg; assay type: functional; how it was run: as §5
Mus musculus [17] = experiment: The no. of deaths of mice(infected with HT-29 cells) was reported at a dose of 3 mg/kg; assay type: functional; how it was run: as §5
Mus musculus [18] = experiment: In vivo efficacy of tumor growth ratio(T/B) of compound was calculated by using the HT-29 Human colon Xenograft model in mice at a dose of 1 mg/kg; assay type: functional; how it was run: as §7
Mus musculus [19] = experiment: The body weight loss was measured in mice in vivo by using the HT-29 Human colon Xenograft model at a dose of 4 mg/kg; assay type: functional; how it was run: as §5
Mus musculus [20] = experiment: The body weight loss was measured in mice in vivo by using the HT-29 Human colon Xenograft model at a dose of 1 mg/kg; assay type: functional; how it was run: as §5
Mus musculus [21] = experiment: The body weight loss was measured in mice in vivo by using the HT-29 Human colon Xenograft model at a dose of 2 mg/kg; assay type: functional; how it was run: as §5
Mus musculus [22] = experiment: The no. of deaths of mice(infected with HT-29 cells) was reported at a dose of 4 mg/kg; assay type: functional; how it was run: as §5
Mus musculus [23] = experiment: In vivo efficacy of tumor growth ratio(T/B) of compound was calculated by using the HT-29 Human colon Xenograft model in mice at a dose of 3 mg/kg; assay type: functional; how it was run: as §7
Mus musculus [24] = experiment: The body weight loss was measured in mice in vivo by using the HT-29 Human colon Xenograft model at a dose of 3 mg/kg; assay type: functional; how it was run: as §5
Mus musculus [25] = experiment: In vivo efficacy of tumor growth ratio(T/B) of compound was calculated by using the HT-29 Human colon Xenograft model in mice at a dose of 2 mg/kg; assay type: functional; how it was run: as §7
Mus musculus [26] = experiment: The no. of deaths of mice(infected with HT-29 cells) was reported at a dose of 1 mg/kg; assay type: functional; how it was run: as §5
Mus musculus [27] = experiment: In vivo efficacy of tumor growth ratio(T/B) of compound was calculated by using the HT-29 Human colon Xenograft model in mice at a dose of 6 mg/kg; assay type: functional; how it was run: as §6
Mus musculus [28] = experiment: as §4; assay type: functional; how it was run: as §5
Mus musculus [29] = experiment: The no. of deaths of mice(infected with HT-29 cells) was reported at a dose of 6 mg/kg; assay type: functional; how it was run: as §5
Mus musculus [30] = experiment: In vivo efficacy of tumor growth ratio(T/B) of compound was calculated by using the HT-29 Human colon Xenograft model in mice at a dose of 12 mg/kg; assay type: functional; how it was run: as §6
Mus musculus [31] = experiment: The body weight loss was measured in mice in vivo by using the HT-29 Human colon Xenograft model at a dose of 6 mg/kg; assay type: functional; how it was run: as §3
Mus musculus [32] = experiment: The no. of deaths of mice(infected with HT-29 cells) was reported at a dose of 12 mg/kg; assay type: ADME, organism-based; parameters: dose 12 mg/kg; details: in vivo; how it was run: as §5
Mus musculus [33] = experiment: The body weight loss was measured in mice in vivo by using the HT-29 Human colon Xenograft model at a dose of 12 mg/kg; assay type: functional; how it was run: as §3

SMILES: CC[C@@]1(O)C(=O)OCc2c1cc1n(c2=O)Cc2c-1nc1cc3c(cc1c2CCl)OCCO3
- IC50 (SK-OV-3): 0.004 µM
- IC50 (SK-VLB): 0.008 µM
- MDR ratio [1]: 2
- IC50 (HT-29 [2]): 0.013 µM

SMILES: COc1cccc2c1C(=O)c1c(O)c3c(c(O)c1C2=O)C[C@@](O)(C(=O)CO)C[C@@H]3O[C@H]1C[C@H](N)[C@H](O)[C@H](C)O1 [DOXORUBICIN]
- IC50 (SK-OV-3): 0.036 µM
- IC50 (SK-VLB): 5.65 µM
- MDR ratio [1]: 160
- IC50 (HT-29 [2]): 0.331 µM
- IC50 (LOX IMVI): 0.042 µM
- IC50 (T47D): 0.072 µM

SMILES: CC[C@@]1(O)C(=O)OCc2c1cc1n(c2=O)Cc2cc3c(CN(C)C)c(O)ccc3nc2-1 [TOPOTECAN]
- BW loss (Mus musculus [3]): 15%
- IC50 (SK-OV-3): 0.044 µM
- IC50 (SK-VLB): 0.149 µM
- BW loss (Mus musculus [4]): 11%
- IC50 (HT-29 [2]): 0.025 µM
- BW loss (Mus musculus [5]): 17%
- Deaths (Mus musculus [6]): 2
- BW loss (Mus musculus [7]): 23%
- Efficacy (Mus musculus [8]): 8.6
- Deaths (Mus musculus [9]): 0
- Efficacy (Mus musculus [10]): 2.9
- Efficacy (HT-29 [11]): 7
- IC50 (LOX IMVI): 0.005 µM
- Deaths (Mus musculus [12]): 0
- Efficacy (Mus musculus [13]): 4.3
- Deaths (Mus musculus [14]): 0
- IC50 (T47D): 0.104 µM

SMILES: CC[C@@]1(O)C(=O)OCc2c1cc1n(c2=O)Cc2c-1nc1cc3c(cc1c2CN1CCN(C)CC1)OCO3.O=C(O)C(F)(F)F
- Efficacy (Mus musculus [15]): 0.6
- IC50 (SK-OV-3): 0.004 µM
- IC50 (SK-VLB): 0.017 µM
- Deaths (Mus musculus [16]): 0
- Deaths (Mus musculus [17]): 0
- Efficacy (Mus musculus [18]): 6.4
- IC50 (HT-29 [2]): 0.002 µM
- BW loss (Mus musculus [19]): 20%
- BW loss (Mus musculus [20]): 11%
- BW loss (Mus musculus [21]): 8%
- Deaths (Mus musculus [22]): 0
- IC50 (LOX IMVI): 0.0005 µM
- Efficacy (Mus musculus [23]): 0.9
- BW loss (Mus musculus [24]): 12%
- IC50 (T47D): 0.03 µM
- Efficacy (Mus musculus [25]): 1.7
- Deaths (Mus musculus [26]): 0

SMILES: CC[C@@]1(O)C(=O)OCc2c1cc1n(c2=O)Cc2c-1nc1cc3c(cc1c2CN1CCN(C)CC1)OCCO3.O=C(O)C(F)(F)F
- Efficacy (Mus musculus [27]): 1.6
- IC50 (SK-OV-3): 0.016 µM
- IC50 (SK-VLB): 0.102 µM
- Deaths (Mus musculus [28]): 0
- Deaths (Mus musculus [29]): 0
- MDR ratio [1]: 6
- Efficacy (Mus musculus [30]): 0.4
- BW loss (Mus musculus [31]): 5%
- Deaths (Mus musculus [17]): 0
- IC50 (HT-29 [2]): 0.006 µM
- Deaths (Mus musculus [32]): 2
- BW loss (Mus musculus [5]): 7%
- BW loss (Mus musculus [33]): 22%
- IC50 (LOX IMVI): 0.001 µM
- Efficacy (Mus musculus [13]): 0.8
- Efficacy (Mus musculus [23]): 5.5
- BW loss (Mus musculus [24]): 8%
- IC50 (T47D): 0.038 µM

SMILES: CC[C@@]1(O)C(=O)OCc2c1cc1n(c2=O)Cc2cc3ccccc3nc2-1 [CAMPTOTHECIN]
- IC50 (SK-OV-3): 0.037 µM
- IC50 (SK-VLB): 0.041 µM
- IC50 (HT-29 [2]): 0.046 µM
- IC50 (LOX IMVI): 0.048 µM
- IC50 (T47D): 0.207 µM
